According to ChEMBL document CHEMBL1131250 (J Med Chem, 1998):

What was measured:
[1] = target: T1, D(2) dopamine receptor (Homo sapiens, UniProt P14416); assay: The compound was tested for CNS binding affinity towards Dopamine receptor D2 from cloned Human membranes.
Outline: (§1)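 Radioligand binding on membranes from cloned human receptors (5-HT1A, 5-HT2A, D2, D4). Ki values reported.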

[2] = system: Cavia porcellus; assay: The compound (25umol/kg, sc) was tested for hypothermic response for 60 mins in Guinea pig; type: functional
Outline: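 Guinea pigs received compound subcutaneously (doses 25–100 μmol/kg across groups), and body temperature change was read at 30 and 60 min after dosing. The hypothermic response is the difference in °C from vehicle-treated controls, reported as mean ± SEM (n = 4–5), with significance tested against vehicle.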

[3] = target: T2, D(4) dopamine receptor (Homo sapiens, UniProt P21917); assay: The compound was tested for CNS binding affinity towards Dopamine receptor D4 from cloned Human membranes; Inactive
T2 sequence (P21917 whole entry): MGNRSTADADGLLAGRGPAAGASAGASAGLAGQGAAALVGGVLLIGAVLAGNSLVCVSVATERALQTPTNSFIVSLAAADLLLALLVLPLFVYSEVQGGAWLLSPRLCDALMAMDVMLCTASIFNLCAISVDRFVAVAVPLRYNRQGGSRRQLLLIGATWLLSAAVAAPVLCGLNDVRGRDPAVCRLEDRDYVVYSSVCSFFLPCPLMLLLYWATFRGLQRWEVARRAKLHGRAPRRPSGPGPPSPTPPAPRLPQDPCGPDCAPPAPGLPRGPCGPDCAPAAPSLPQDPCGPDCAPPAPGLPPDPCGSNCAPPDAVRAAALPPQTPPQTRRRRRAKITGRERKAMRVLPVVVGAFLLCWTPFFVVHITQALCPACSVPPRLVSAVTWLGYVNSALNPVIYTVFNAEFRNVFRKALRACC

[4] = target: T1, D(2) dopamine receptor; assay: The compound was tested for CNS binding affinity towards Dopamine receptor D2 from cloned Human membranes; outline: as §1
[5] = target: 5-hydroxytryptamine receptor 1B (Gorilla gorilla, UniProt Q9N2B7); assay: The compound was tested for CNS binding affinity towards 5-hydroxytryptamine 1B receptor from cloned gorilla membranes expressed in cultured HEK 293 cells; type: cell-based, HEK293
[6] = target: T3, 5-hydroxytryptamine receptor 1A (Homo sapiens, UniProt P08908); assay: The compound was tested for CNS binding affinity towards 5-hydroxytryptamine 1A receptor from cloned Human membranes; outline: as §1
T3 sequence (P08908 whole entry): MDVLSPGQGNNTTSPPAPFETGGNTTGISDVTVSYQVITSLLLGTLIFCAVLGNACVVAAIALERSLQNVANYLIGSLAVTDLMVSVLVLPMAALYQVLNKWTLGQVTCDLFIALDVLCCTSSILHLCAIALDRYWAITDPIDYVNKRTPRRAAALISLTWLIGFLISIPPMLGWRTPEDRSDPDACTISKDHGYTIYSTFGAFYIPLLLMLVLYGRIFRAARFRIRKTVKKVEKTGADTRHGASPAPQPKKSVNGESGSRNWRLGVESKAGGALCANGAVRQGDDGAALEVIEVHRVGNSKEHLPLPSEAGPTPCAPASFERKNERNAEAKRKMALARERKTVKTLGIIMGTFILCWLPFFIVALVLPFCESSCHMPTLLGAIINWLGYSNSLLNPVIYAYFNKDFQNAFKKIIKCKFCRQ

[7] = target: T2, D(4) dopamine receptor; assay: The compound was tested for CNS binding affinity towards Dopamine receptor D4 from cloned Human membranes; outline: as §1
[8] = target: T3, 5-hydroxytryptamine receptor 1A; assay: The compound was tested for CNS binding affinity towards 5-hydroxytryptamine 1A receptor from cloned Human membranes.; outline: as §1
[9] = system: Cavia porcellus; assay: The compound (50umol/kg, sc) was tested for hypothermic response for 30 mins in Guinea pig; type: functional
Outline: (§2)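 Guinea pigs dosed subcutaneously. Body temperature change read at 30 and 60 min after dosing. Response given as the difference in °C from vehicle-treated controls, as mean ± SEM, n = 4-5 per group. Significance tested against vehicle.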

[10] = system: Cavia porcellus; assay: The compound (50umol/kg, sc) was tested for hypothermic response for 60 mins and in Guinea pig; type: functional; outline: as §2
[11] = target: T4, 5-hydroxytryptamine receptor 2A (Homo sapiens, UniProt P28223); assay: The compound was tested for CNS binding affinity towards 5-hydroxytryptamine 2A receptor from cloned Human membranes
[12] = target: T2, D(4) dopamine receptor; assay: The compound was tested for CNS binding affinity towards Dopamine receptor D4 from cloned Human membranes.; outline: as §1
[13] = target: T4, 5-hydroxytryptamine receptor 2A; assay: The compound was tested for CNS binding affinity towards 5-hydroxytryptamine 2A receptor from cloned Human membranes.; outline: as §1
[14] = system: Cavia porcellus; assay: The compound (100umol/kg, sc) was tested for hypothermic response for 60 mins and in Guinea pig; type: functional; outline: as §2
[15] = system: Cavia porcellus; assay: The compound (25umol/kg, sc) was tested for hypothermic response for 60 mins and in Guinea pig; type: functional; outline: as §2
[16] = system: Cavia porcellus; assay: The compound (25umol/kg, sc) was tested for hypothermic response for 30 mins in Guinea pig; type: functional; outline: as §2
[17] = system: Cavia porcellus; assay: The compound (100umol/kg, sc) was tested for hypothermic response for 30 mins in Guinea pig; type: functional; outline: as §2

T4 sequence (P28223 whole entry): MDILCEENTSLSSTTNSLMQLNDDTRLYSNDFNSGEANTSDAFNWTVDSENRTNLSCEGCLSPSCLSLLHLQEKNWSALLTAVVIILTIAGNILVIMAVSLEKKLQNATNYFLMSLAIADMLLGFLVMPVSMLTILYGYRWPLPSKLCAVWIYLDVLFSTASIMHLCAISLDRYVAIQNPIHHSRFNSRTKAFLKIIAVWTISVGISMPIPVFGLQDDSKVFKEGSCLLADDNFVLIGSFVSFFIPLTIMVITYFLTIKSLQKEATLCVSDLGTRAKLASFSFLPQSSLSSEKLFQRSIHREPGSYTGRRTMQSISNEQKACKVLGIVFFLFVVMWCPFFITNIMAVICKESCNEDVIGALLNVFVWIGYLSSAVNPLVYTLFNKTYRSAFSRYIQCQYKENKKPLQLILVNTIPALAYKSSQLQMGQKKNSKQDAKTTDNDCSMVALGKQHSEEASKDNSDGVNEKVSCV
T1 sequence (P14416 whole entry): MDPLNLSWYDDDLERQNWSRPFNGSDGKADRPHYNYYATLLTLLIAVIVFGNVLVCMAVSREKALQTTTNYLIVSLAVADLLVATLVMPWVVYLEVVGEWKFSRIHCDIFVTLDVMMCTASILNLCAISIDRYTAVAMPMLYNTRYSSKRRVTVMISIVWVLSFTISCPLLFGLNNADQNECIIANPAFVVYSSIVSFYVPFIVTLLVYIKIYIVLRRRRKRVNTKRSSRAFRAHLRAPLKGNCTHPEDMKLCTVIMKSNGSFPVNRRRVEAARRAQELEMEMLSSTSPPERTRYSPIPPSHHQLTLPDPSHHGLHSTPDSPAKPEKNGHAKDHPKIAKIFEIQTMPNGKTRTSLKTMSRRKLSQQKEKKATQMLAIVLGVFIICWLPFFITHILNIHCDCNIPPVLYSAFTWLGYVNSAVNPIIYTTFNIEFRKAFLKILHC
Sequence of 5-hydroxytryptamine receptor 1B (Q9N2B7 whole entry): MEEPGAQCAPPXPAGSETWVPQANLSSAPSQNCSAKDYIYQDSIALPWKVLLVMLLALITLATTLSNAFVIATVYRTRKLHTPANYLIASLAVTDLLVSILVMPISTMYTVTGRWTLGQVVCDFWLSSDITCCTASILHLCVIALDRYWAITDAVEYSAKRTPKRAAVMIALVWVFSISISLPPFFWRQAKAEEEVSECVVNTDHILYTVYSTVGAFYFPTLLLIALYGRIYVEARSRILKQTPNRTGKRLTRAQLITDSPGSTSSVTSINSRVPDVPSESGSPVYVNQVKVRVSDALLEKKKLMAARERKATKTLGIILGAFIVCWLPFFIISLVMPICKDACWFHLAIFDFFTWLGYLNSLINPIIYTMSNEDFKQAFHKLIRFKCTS

| SMILES | Ki [1] [nM] | Ki [3] | Ki [5] [nM] | Ki [8] [nM] | further results |
| --- | --- | --- | --- | --- | --- |
| CNS(=O)(=O)Cc1ccc2[nH]cc(CCN(C)C)c2c1 | > 218 | Not Active |  |  | Hypothermic effect [2]: -0.14 |
| COc1ccc(N2CCN(CCC3OCCc4ccccc43)CC2)cc1 (configuration not stated) | 1430 |  | 7240 | 899 | Ki [11]: 76 nM; Ki [12]: 2.4 nM |
| CNC(=O)c1ccc2c(c1)CCO[C@@H]2CCN1CCN(c2ccc(OC)cc2)CC1 | 158 | Not Active | 150000 | > 3360 | Ki [13]: 586 nM |
| CNC(=O)c1ccc2c(c1)CCO[C@H]2CCN1CCN(c2ccc(OC)cc2)CC1 | 241 |  | 5780 | 1090 | Ki [11]: 168 nM; Hypothermic effect [14]: -1.52 °C; Hypothermic effect [15]: -0.54 °C; Hypothermic effect [9]: -1.84 °C; Ki [12]: > 3700 nM; Hypothermic effect [10]: -2.34 °C; Hypothermic effect [16]: -0.8 °C; Hypothermic effect [17]: -1.38 °C |

Continued, in another order:

| Ki [1] [nM] | Ki [3] | Ki [5] [nM] | Ki [8] [nM] | SMILES | further results |
| --- | --- | --- | --- | --- | --- |
|  |  | 5860 |  | COc1ccc(N2CCN(CCC3OCCc4cc(C(N)=O)ccc43)CC2)cc1 (configuration not stated) | Ki [4]: 348 nM; Ki [6]: 2460 nM; Ki [7]: 1050 nM |
| 325 | Not Active | 3020 | 967 | COc1ccc(N2CCN(CC[C@@H]3OCCc4cc(C(N)=O)ccc43)CC2)cc1 | Hypothermic effect [9]: -1.42 °C; Hypothermic effect [10]: -1.14 °C |
| 386 |  | 26000 | > 3360 | COc1ccc(N2CCN(CC[C@H]3OCCc4cc(C(N)=O)ccc43)CC2)cc1 |  |
